From ChEMBL document CHEMBL1145480, “Horizontal gene transfer of ftsI, encoding penicillin-binding protein 3, in Haemophilus influenzae” (2007) come the findings set out here.

≈ marks a conversion by molar mass, not a printed value.

Format in all cases: functional
Assay [1] has as its system Haemophilus influenzae. Nature of the assay: Antibacterial activity against Haemophilus influenzae MSC02070 by broth microdilution method. In a few lines: (§1)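 MICs were determined by broth dilution following CLSI guidelines (approved standard M7-A7). The agents were rifampin, cefdinir and fosfomycin. Strains were routinely grown on chocolate II agar or in brain heart infusion broth with 2% defibrinated, lysed horse blood plus 15 μg/ml β-NAD+.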
On the technique in general: Broth dilution looks for growth in wells or tubes with falling amounts of substance.

Assay [2] has as its system Haemophilus influenzae. Nature of the assay: Antibacterial activity against rifampin-resistant Haemophilus influenzae RdRIF by broth microdilution method. An outline of the steps:
as §1

The subject of assay [3] is Aggregatibacter aphrophilus. Nature of the assay: Antibacterial activity against Haemophilus aphrophilus ATCC 33389 by broth microdilution method.
Assay [4] deals with Aggregatibacter aphrophilus. Nature of the assay: Antibacterial activity against Haemophilus paraphrophilus ATCC 29241 by broth microdilution method.
Assay [5] deals with Haemophilus parainfluenzae. Nature of the assay: Antibacterial activity against Haemophilus parainfluenzae ATCC 33392 by broth microdilution method.
The test system of assay [6] is Haemophilus influenzae. Nature of the assay: Antibacterial activity against Haemophilus influenzae MSC06651 by broth microdilution method. In a few lines: as §1
In assay [7] the test system is Haemophilus influenzae. Nature of the assay: Antibacterial activity against Haemophilus influenzae MSC07237 by broth microdilution method. An outline of the steps: as §1
For assay [8], the system named is Haemophilus influenzae. Nature of the assay: Antibacterial activity against Haemophilus influenzae MSC01855 by broth microdilution method. An outline of the steps: as §1
Assay [9] concerns Haemophilus influenzae. Nature of the assay: Antibacterial activity against Haemophilus influenzae MSC06647 by broth microdilution method. An outline of the steps: as §1
Assay [10] has as its system Haemophilus haemolyticus. Nature of the assay: Antibacterial activity against Haemophilus haemolyticus MSC07286 by broth microdilution method.
In a further assay the test system is Aggregatibacter segnis. Nature of the assay: Antibacterial activity against Haemophilus segnis ATCC 33393 by broth microdilution method.
The subject of assay [11] is Haemophilus influenzae. Nature of the assay: Antibacterial activity against Haemophilus influenzae MSC07771 by broth microdilution method. In a few lines: as §1
Assay [12] deals with Haemophilus influenzae. Nature of the assay: Antibacterial activity against Haemophilus influenzae MSC02104 by broth microdilution method.
Assay [13] has as its system Haemophilus influenzae. Nature of the assay: Antibacterial activity against Haemophilus influenzae MSC01400 by broth microdilution method. In a few lines:
as §1

Assay [14] concerns Haemophilus influenzae. Nature of the assay: Antibacterial activity against Haemophilus influenzae MSC07169 by broth microdilution method. In a few lines:
as §1

The subject of assay [15] is Haemophilus influenzae. Nature of the assay: Antibacterial activity against Haemophilus influenzae MSC02022 by broth microdilution method. An outline of the steps: as §1
Assay [16] has as its system Haemophilus influenzae. Nature of the assay: Antibacterial activity against Haemophilus influenzae MSC01363 by broth microdilution method. An outline of the steps: as §1
Assay [17] has as its system Haemophilus haemolyticus. Nature of the assay: Antibacterial activity against Haemophilus haemolyticus ATCC 33390 by broth microdilution method.
In assay [18] the test system is Haemophilus paraphrohaemolyticus. Nature of the assay: Antibacterial activity against Haemophilus paraphrohaemolyticus ATCC 29237 by broth microdilution method.
For assay [19], the system named is Haemophilus influenzae. Nature of the assay: Antibacterial activity against Haemophilus influenzae MSC06663 by broth microdilution method. An outline of the steps:
as §1

The subject of assay [20] is Haemophilus influenzae. Nature of the assay: Antibacterial activity against Haemophilus influenzae MSC01869 by broth microdilution method. An outline of the steps:
as §1

The subject of assay [21] is Haemophilus influenzae. Nature of the assay: Antibacterial activity against Haemophilus influenzae MSC02149 by broth microdilution method. In a few lines: as §1
In assay [22] the test system is Haemophilus parahaemolyticus. Nature of the assay: Antibacterial activity against Haemophilus parahaemolyticus ATCC 10014 by broth microdilution method.
Assay [23] has as its system Haemophilus influenzae. Nature of the assay: Antibacterial activity against Haemophilus influenzae MSC01432 by broth microdilution method. In a few lines:
as §1

In assay [24] the test system is Haemophilus influenzae. Nature of the assay: Antibacterial activity against rifampin and cefdinir-resistant Haemophilus influenzae RdRIF/MSC06647 mutant by broth microdilution method. An outline of the steps: as §1
Assay [25] relates to Haemophilus influenzae. Nature of the assay: Antibacterial activity against Haemophilus influenzae Rd by broth microdilution method. An outline of the steps: as §1
Assay [26] deals with Haemophilus influenzae. Nature of the assay: Antibacterial activity against rifampin and cefdinir-resistant Haemophilus influenzae RdRIF/MSC06651 mutant by broth microdilution method. An outline of the steps: as §1
Assay [27] relates to Haemophilus influenzae. Nature of the assay: Antibacterial activity against rifampin and cefdinir-resistant Haemophilus influenzae RdRIF/MSC06663 mutant by broth microdilution method. In a few lines:
as §1

As for `CC1(C)S[C@@H]2[C@H](NC(=O)[C@H](N)c3ccccc3)C(=O)N2[C@H]1C(=O)O` [AMPICILLIN], the MIC was 8 µg/mL (≈ 22.9 µM) in the assay with Haemophilus influenzae [1]; 0.25 µg/mL (≈ 0.715 µM) against Haemophilus influenzae [2]; 0.5 µg/mL (≈ 1.43 µM) in assay [3]; 0.25 µg/mL (≈ 0.715 µM) in assay [4]; 0.5 µg/mL (≈ 1.43 µM) in [5]; 2 µg/mL (≈ 5.72 µM) against Haemophilus influenzae [6]. The MIC in the assay with Haemophilus influenzae [7] amounted to 4 µg/mL (≈ 11.4 µM); against Haemophilus influenzae [8] it was 4 µg/mL (≈ 11.4 µM); with Haemophilus influenzae [9] it was 2 µg/mL (≈ 5.72 µM); in the assay on Haemophilus haemolyticus [10], 2 µg/mL (≈ 5.72 µM); against Aggregatibacter segnis, 0.5 µg/mL (≈ 1.43 µM); with Haemophilus influenzae [11], 2 µg/mL (≈ 5.72 µM). For the same compound, the MIC was > 64 µg/mL with Haemophilus influenzae [12]; 8 µg/mL (≈ 22.9 µM) in the assay on Haemophilus influenzae [13]; 1 µg/mL (≈ 2.86 µM) in the assay on Haemophilus influenzae [14]; 1 µg/mL (≈ 2.86 µM) against Haemophilus influenzae [15]; 2 µg/mL (≈ 5.72 µM) against Haemophilus influenzae [16]; 0.5 µg/mL (≈ 1.43 µM) against Haemophilus haemolyticus [17]. Besides, the MIC was 0.25 µg/mL (≈ 0.715 µM) in assay [18]; 1 µg/mL (≈ 2.86 µM) in the assay on Haemophilus influenzae [19]; > 64 µg/mL in the assay with Haemophilus influenzae [20]; 8 µg/mL (≈ 22.9 µM) against Haemophilus influenzae [21]; 0.25 µg/mL (≈ 0.715 µM) in [22]; 1 µg/mL (≈ 2.86 µM) in the assay with Haemophilus influenzae [23].
As to `C=CC1=C(C(=O)O)N2C(=O)[C@@H](NC(=O)/C(=N\O)c3csc(N)n3)[C@H]2SC1` [CEFDINIR], the MIC amounted to 8 µg/mL (≈ 20.2 µM) in the assay on Haemophilus influenzae [1]; 2 µg/mL (≈ 5.06 µM) with Haemophilus influenzae [24]; 0.25 µg/mL (≈ 0.632 µM) in the assay on Haemophilus influenzae [25]; 0.25 µg/mL (≈ 0.632 µM) in the assay with Haemophilus influenzae [2]; 0.12 µg/mL (≈ 0.303 µM) in [3]; 0.06 µg/mL (≈ 0.152 µM) in [4]. The MIC in [5] worked out at 0.12 µg/mL (≈ 0.303 µM); in the assay with Haemophilus influenzae [6], 8 µg/mL (≈ 20.2 µM); in the assay on Haemophilus influenzae [7] it was 16 µg/mL (≈ 40.5 µM); in the assay on Haemophilus influenzae [26] it was 8 µg/mL (≈ 20.2 µM); against Haemophilus influenzae [8], 8 µg/mL (≈ 20.2 µM); with Haemophilus influenzae [9] it was 1 µg/mL (≈ 2.53 µM). Further, the MIC was found to be 2 µg/mL (≈ 5.06 µM) against Haemophilus haemolyticus [10]; 0.06 µg/mL (≈ 0.152 µM) against Aggregatibacter segnis; 1 µg/mL (≈ 2.53 µM) against Haemophilus influenzae [11]; 16 µg/mL (≈ 40.5 µM) in the assay with Haemophilus influenzae [12]; 8 µg/mL (≈ 20.2 µM) against Haemophilus influenzae [13]; 1 µg/mL (≈ 2.53 µM) in the assay on Haemophilus influenzae [14]. The MIC against Haemophilus influenzae [15] is 2 µg/mL (≈ 5.06 µM); in the assay on Haemophilus influenzae [16], 1 µg/mL (≈ 2.53 µM); against Haemophilus haemolyticus [17] it was 0.12 µg/mL (≈ 0.303 µM); in the assay on Haemophilus influenzae [27], 8 µg/mL (≈ 20.2 µM); in assay [18] it was 0.016 µg/mL (≈ 0.0405 µM); against Haemophilus influenzae [19] it was 2 µg/mL (≈ 5.06 µM). The MIC came out at 8 µg/mL (≈ 20.2 µM) against Haemophilus influenzae [20], 16 µg/mL (≈ 40.5 µM) against Haemophilus influenzae [21], 0.016 µg/mL (≈ 0.0405 µM) in assay [22] and 2 µg/mL (≈ 5.06 µM) in the assay on Haemophilus influenzae [23].
For the compound `C[C@@H]1O[C@@H]1P(=O)(O)O` [FOSFOMYCIN], the MIC worked out at 2 µg/mL (≈ 14.5 µM) with Haemophilus influenzae [24]; 2 µg/mL (≈ 14.5 µM) in the assay on Haemophilus influenzae [25]; 2 µg/mL (≈ 14.5 µM) in the assay on Haemophilus influenzae [2]; 256 µg/mL (≈ 1850 µM) against Haemophilus influenzae [6]; 1 µg/mL (≈ 7.24 µM) in the assay on Haemophilus influenzae [26]; 0.12 µg/mL (≈ 0.869 µM) against Haemophilus influenzae [9]. Moreover, the MIC came out at 2 µg/mL (≈ 14.5 µM) in the assay with Haemophilus influenzae [27] and 0.06 µg/mL (≈ 0.435 µM) against Haemophilus influenzae [19].
Regarding `CO[C@H]1/C=C/O[C@@]2(C)Oc3c(C)c(O)c4c(O)c(c(/C=N/N5CCN(C)CC5)c(O)c4c3C2=O)NC(=O)/C(C)=C\C=C\[C@H](C)[C@H](O)[C@@H](C)[C@@H](O)[C@@H](C)[C@H](OC(C)=O)[C@@H]1C` [RIFAMPIN], the MIC is > 128 µg/mL in the assay with Haemophilus influenzae [24]; 0.5 µg/mL (≈ 0.608 µM) in the assay on Haemophilus influenzae [25]; > 128 µg/mL against Haemophilus influenzae [2]; 0.5 µg/mL (≈ 0.608 µM) against Haemophilus influenzae [6]; > 128 µg/mL against Haemophilus influenzae [26]; 0.25 µg/mL (≈ 0.304 µM) in the assay with Haemophilus influenzae [9]. In addition, the results for the MIC in the assay on Haemophilus influenzae [27] and against Haemophilus influenzae [19] were > 128 µg/mL and 0.5 µg/mL (≈ 0.608 µM), respectively.
